NALP3 yeast inh – inhibitors of NALP3 inflammasome in yeast. inhibition, % at 10 µM. Yeast reconstituted NLRP3/ASC/caspase-1, beta-gal luminescence, 24 h. 330,000 tested, 0.39% active;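 active means inhibition of 50% or more; inactive means inhibition below 50%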;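 further: plate controls were induced DMSO wells for no effect and uninduced yeast grown without galactose for full effect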
DSG3 Ab inh – inhibitors of pemphigus antibody binding to human desmoglein-3; AID 588358; P32926; 310,000 tested, 0.48% active; DSG3-coupled beads, scFv-anti-DSG3-GFP binding, flow cytometry; active compounds read low; binding (percent of control), % at 10 µM;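 active means binding more than 3 SD below its plate's average and above zero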;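 further: hits lower antibody fragment binding to DSG3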
Arr AP2 block – human beta-arrestin and AP2 interaction inhibition; FITC-arrestin peptide / GST-AP2 beads, flow cytometry; AP2 beta2 appendage carries R879A mutation; inhibition, % at 10 µM; 340,000 tested, 0.31% active; AID 504490;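 active means inhibition above a set limit, near 3 SD of compounds lacking own fluorescence, cut at about 54% in these data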;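 further: plate controls were DMSO wells for no effect and 5 µM unlabelled arrestin peptide for full effect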
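test system = AP2 appendage R879A on GSH beads | buffer or medium = PBS plus Tween 20 (0.05%) and BSA (0.1%) | incubation = 12 min plus 1 h, RT | detection = bead flow cytometry, FITC channel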
PolyA inhibitor – inhibitors of polyadenylation in S. cerevisiae; S. cerevisiae SKY197-pL101 polyadenylation reporter, beta-gal luminescence; efflux-impaired pdr1/pdr3 knockout yeast; score 100 = 6 SD above DMSO; activity score, % at 12 µM; 300,000 tested, 0.02% active;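 active means lowest replicate activity score at least 50, where 100 means six control SD above control mean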;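 further: yeast exposed to compound for 9 h at 30 °C; higher score means more reporter readthrough which indicates perturbed polyadenylation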
NALP1 inh – NALP1 inhibition; S. cerevisiae NALP1/ASC/caspase-1 growth, X-gal OD620, 72 h; inhibition, % at 10 µM; 280,000 tested, 0.61% active; AID 2071; in the data active means inhibition mostly above about 24%, no sharp cut-off; inactive means mostly below about 32%
ALR H2O2 inh – inhibitors of human sulfhydryl oxidase ALR | P55789 | purified ALR, DTT oxidation, H2O2 HRP-luminol luminescence | inhibition, % (concentration not given with the values) | 290,000 tested, 3.8% active | AID 485317;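 active means mean replicate inhibition above about 79%, with every replicate also reaching it, limit read from the data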
Target sequence (P55789 whole entry, looked up): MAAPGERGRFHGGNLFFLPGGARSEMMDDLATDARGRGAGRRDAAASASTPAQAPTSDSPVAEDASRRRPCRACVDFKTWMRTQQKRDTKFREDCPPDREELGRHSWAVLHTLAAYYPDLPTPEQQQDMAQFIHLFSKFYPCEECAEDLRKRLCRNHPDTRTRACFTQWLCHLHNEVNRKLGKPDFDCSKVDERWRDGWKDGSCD
The depositor's hits bear a star; ? = inconclusive; . = no result shown. Sampled rows, rich in hits. Any-hit rate of the full collection: about 4.6%.

SMILES	NALP3 yeast inh	DSG3 Ab inh	Arr AP2 block	PolyA inhibitor	NALP1 inh	ALR H2O2 inh
CCCCN1C(=O)C(CC(=O)NC2CC2)CC(C(=O)N2CCOCC2)=C1C (stereo not given)	.	94	.	.	.	.
COc1cc(OC)c(-c2c3cc(O)c(=O)cc-3oc3cc(O)c(O)cc23)cc1OC	25	99	-130	.	21	?
N#C/C(=C\c1cc(Cl)c(OCc2ccc(Cl)cc2)c(Cl)c1)C(N)=O	14	.	.	-11	.	2
CCC(C)c1ccccc1N1CC(C(=O)N(C)CC(=O)Nc2cccc(F)c2)CC1=O (stereo not given)	-8	102	16	1	.	8
CC1=CC(=C(C#N)C#N)C=C(C)N1Cc1ccc(Cl)cc1	4	-3.8*	0	4	-8	-2
O=C(c1ccccc1Cl)N(Cc1ccc(Br)cc1)N1C(=O)CCCC1=O	-12	92	-2	-25	5	0
C[C@@H](NC(=O)/C(C#N)=C/c1ccc(O)c(O)c1)c1ccccc1	30	102	-1	.	.	99*
O=C(Nc1cc(S(=O)(=O)N2CCOCC2)ccc1N1CCCCC1)c1ccccc1Br	6	90	5	.	.	.
CCC(C)(C)n1nnnc1CN1CCN(c2ccc(OC)cc2)CC1	0	103	-15	-3	6	94*
CSc1ccccc1NC(=O)C1=CC(c2cccs2)=NS(=O)(=O)N1C	17	101	1	10	14	-12
Cc1cc(NC(=O)CSc2nc(-c3ccccc3)c(C#N)c(=O)[nH]2)no1	-13	108	6	7	1	.
O=C(CC1CC2CCC1C2)N1CCN(S(=O)(=O)c2ccc(C(F)(F)F)cc2)CC1 (stereo not given)	.	102	.	.	.	.
CC(C)C(=O)NCCSc1c[nH]c2ccccc12	-1	103	-3	0	35	99*
Cc1cccc(OCc2n[nH]c(=S)n2-c2ccccc2)c1	5	126	8	-30	-6	77*
O=c1c2ccc(F)cc2sn1-c1ccccc1	.	50*	.	.	.	.
C=CCNC(=O)c1ccc(CSc2nc3ccccc3s2)cc1	35	.	30	-12	5	99*
COc1ccc(OC)c(NC(=S)NC(=O)c2ccc(Br)o2)c1	8	118	1	-7	19	-1
O=C(COC(=O)c1ccccc1C(=O)c1ccc(Cl)c([N+](=O)[O-])c1)NC1CCCCCC1	-3	110	-11	-6	36*	2
O=C(O)c1ccccc1NC(c1ccccc1)c1ccc(Cl)cc1 (stereo not given)	17	98	0	-7	-3	91*
Cc1ccc(NC(=O)NCc2ccc3[nH]c(C)cc3c2)cc1	19	87*	43	-1	13	0
Cc1[nH]nc(Nc2ccc(O)cc2)c1[N+](=O)[O-]	20	96	12	2	-1	99*
Cc1cc(C)nc(Nc2ccc(O)cc2)n1	-9	97	-17	-8	13	100*
Cc1ccc(NS(=O)(=O)c2ccc(NC(=O)c3cccs3)cc2)cc1	6	100	17	16	20	-5
c1coc(C2=Nc3cccc4cccc(c34)N2)c1	21	78*	7	23	1	.
CCOc1ccc(-c2csc(NC(=O)c3cccc(N4C(=O)CCC4=O)c3)n2)cc1	-3	57*	3	3	.	-10
SMILES	NALP3 yeast inh	DSG3 Ab inh	Arr AP2 block	PolyA inhibitor	NALP1 inh	ALR H2O2 inh
O=C(CCc1ccc(O)c(O)c1)NNC(=S)NCCc1ccccc1	6	.	20	3	18	99*
Nc1c(Cl)cc(N=Nc2ccccc2)cc1Cl	.	87	-13	.	.	.
Cc1cc(C)c(S(=O)(=O)Nc2ccc(O)cc2)c(C)c1	8	.	-6	0	30	99*
COc1cccc(-c2nc(CS(=O)(=O)CC(=O)NCCc3ccc(OC)cc3OC)c(C)o2)c1	-5	?	39	-2	21	59
CCN1C/C(=C/c2ccc(OC)c(O)c2)C(=O)/C(=C/c2ccc(OC)c(O)c2)C1	38	104	28	4	13	98*
COc1cc(/C=C2\SC(=S)N(NC(=O)c3cccc(O)c3)C2=O)ccc1O	23	?	-1	-3	-3	95*
COc1cc(NC(C)CCCN)c2nc(C)ccc2c1Oc1ccc(F)cc1 (stereo not given)	.	117	.	.	.	.

High-throughput results (PubChem)
